Source: article PMC9290029 (ACS Medicinal Chemistry Letters, 2022)
Values belong to the compound of their own block, whether it stands above or below them.

Assays:
[1] = Pharmacokinetic assessments in rats; type: in vivo, Sprague Dawley rats; settings: for AUC: male, Sprague-Dawley, rat, plasma, po; for metabolites detected in plasma (Cmax at 30 mpk): rats, oral
human NHE3 = molecular target: T1, human NHE3 (Homo sapiens, UniProt P48764); assay: Cell-based human NHE3 inhibition assay; settings: species not stated; data not shown
T1 sequence (P48764 26-834): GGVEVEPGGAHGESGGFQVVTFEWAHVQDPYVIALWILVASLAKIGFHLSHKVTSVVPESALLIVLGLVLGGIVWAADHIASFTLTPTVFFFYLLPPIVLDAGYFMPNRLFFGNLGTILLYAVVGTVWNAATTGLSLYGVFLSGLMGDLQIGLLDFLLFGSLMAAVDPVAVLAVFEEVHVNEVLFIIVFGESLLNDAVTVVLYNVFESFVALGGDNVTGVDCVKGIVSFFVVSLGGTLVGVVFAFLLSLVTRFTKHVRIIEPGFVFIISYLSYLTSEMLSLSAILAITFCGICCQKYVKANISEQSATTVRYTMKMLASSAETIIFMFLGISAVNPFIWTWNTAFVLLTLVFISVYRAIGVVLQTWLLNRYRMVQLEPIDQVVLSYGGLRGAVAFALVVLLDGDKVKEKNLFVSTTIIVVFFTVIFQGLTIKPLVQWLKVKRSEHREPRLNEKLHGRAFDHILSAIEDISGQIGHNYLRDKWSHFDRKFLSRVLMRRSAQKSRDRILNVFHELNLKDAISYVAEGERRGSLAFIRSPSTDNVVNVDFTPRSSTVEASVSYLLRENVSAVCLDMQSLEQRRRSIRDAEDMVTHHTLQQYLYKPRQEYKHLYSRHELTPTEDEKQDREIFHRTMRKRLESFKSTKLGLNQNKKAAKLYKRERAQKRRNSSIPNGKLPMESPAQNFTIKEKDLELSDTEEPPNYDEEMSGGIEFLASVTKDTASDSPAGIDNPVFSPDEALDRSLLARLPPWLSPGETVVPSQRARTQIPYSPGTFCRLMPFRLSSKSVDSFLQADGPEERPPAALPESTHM
How it was run: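 Cell deacidification assay in transfected opossum kidney cells overexpressing human or rat NHE3. Test compounds are applied across a dose range, and inhibition of intracellular pH recovery is followed with a pH-sensitive dye. Potency is reported as pIC50 for each species.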

Sprague Dawley rats = assay: Rat stool and urine content, stool form scoring; type: in vivo; settings: for Increase in stool water: criterion: 10% increase from control; for Stool water dose-response: oral 0.1–3.0 mg/kg, criterion: Yes
How it was run: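 Rats are dosed orally, 3 mg/kg for screening or 0.1, 0.3, 1.0 and 3.0 mg/kg for dose-response, then held in metabolic cages. Urine sodium reduction is measured at 16 h (n = 6 per group; mean ± SEM; one-way ANOVA with Dunnett's test versus vehicle). Stool form is scored 1 (normal) to 5 (watery), and fecal water is given as percent water by weight and percent of control.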

[2] = test system: dialysis patients with hyperphosphatemia; settings: cited from earlier work
humans = settings: clinical trials, cited from earlier work

AUC ([1]; 5.3 mg/kg): < 19 ng·h/mL
SMILES: CN1Cc2c(Cl)cc(Cl)cc2C(c2ccc(S(=O)(=O)NCCOCCOCCOCCNC(=O)NCCOCCOCCOCCNS(=O)(=O)c3ccc(C4CN(C)Cc5c(Cl)cc(Cl)cc54)cc3)cc2)C1 (stereo not drawn) [Compound 35]

AUC ([1]; 19 mg/kg): < 9 ng·h/mL
SMILES: CN1Cc2c(Cl)cc(Cl)cc2C(c2ccc(S(=O)(=O)NCCOCCOCCOCCNC(=O)c3ccc(C(=O)NCCOCCOCCOCCNS(=O)(=O)c4ccc(C5CN(C)Cc6c(Cl)cc(Cl)cc65)cc4)cc3)cc2)C1 (stereo not drawn) [Compound 37]

AUC ([1]; 1.8 mg/kg): < 75 ng·h/mL
SMILES: CN1Cc2c(Cl)cc(Cl)cc2C(c2cccc(S(=O)(=O)NCCOCCOCCOCCNC(=O)NCCOCCOCCOCCNS(=O)(=O)c3cccc(C4CN(C)Cc5c(Cl)cc(Cl)cc54)c3)c2)C1 (stereo not drawn) [Compound 38]

AUC ([1]; 28 mg/kg): < 8 ng·h/mL
SMILES: CN1Cc2c(Cl)cc(Cl)cc2C(c2cccc(S(=O)(=O)NCCOCCOCCOCCNC(=O)CCC(=O)NCCOCCOCCOCCNS(=O)(=O)c3cccc(C4CN(C)Cc5c(Cl)cc(Cl)cc54)c3)c2)C1 (stereo not drawn) [Compound 44]

The remaining lines, values behind:

SMILES: CN1Cc2c(Cl)cc(Cl)cc2C(c2cccc(S(N)(=O)=O)c2)C1 (stereo not drawn) [Compound 1]
pharmacodynamic (PD) effect in PK studies ([1]; Sprague–Dawley rats): absence of a pharmacodynamic (PD) effect

SMILES: CN1Cc2c(Cl)cc(Cl)cc2C(c2cccc(S(=O)(=O)NCCOCCOCCNC(=O)c3ccc(C(=O)NCCOCCOCCNS(=O)(=O)c4cccc(C5CN(C)Cc6c(Cl)cc(Cl)cc65)c4)cc3)c2)C1 (stereo not drawn) [Compound 20]
AUC ([1]; 22 mg/kg): < 8 ng·h/mL

SMILES: CN1Cc2c(Cl)cc(Cl)cc2C(c2ccc(S(=O)(=O)NCCOCCOCCNC(=O)c3ccc(C(=O)NCCOCCOCCNS(=O)(=O)c4ccc(C5CN(C)Cc6c(Cl)cc(Cl)cc65)cc4)cc3)cc2)C1 (stereo not drawn) [Compound 21]
AUC ([1]; 23 mg/kg): < 8 ng·h/mL

SMILES: CN1Cc2c(Cl)cc(Cl)cc2C(c2cccc(S(=O)(=O)NCCOCCOCCNC(=O)NCCOCCOCCNS(=O)(=O)c3cccc(C4CN(C)Cc5c(Cl)cc(Cl)cc54)c3)c2)C1 (stereo not drawn) [Compound 22]
AUC ([1]; 11 mg/kg): < 19 ng·h/mL

SMILES: CN1Cc2c(Cl)cc(Cl)cc2C(c2ccc(S(=O)(=O)NCCOCCOCCNC(=O)NCCOCCOCCNS(=O)(=O)c3ccc(C4CN(C)Cc5c(Cl)cc(Cl)cc54)cc3)cc2)C1 (stereo not drawn) [Compound 23]
AUC ([1]; 17 mg/kg): < 8 ng·h/mL

SMILES: CN1Cc2c(Cl)cc(Cl)cc2[C@H](c2cccc(S(=O)(=O)NCCOCCOCCNC(=O)Nc3ccc(NC(=O)NCCOCCOCCNS(=O)(=O)c4cccc([C@@H]5CN(C)Cc6c(Cl)cc(Cl)cc65)c4)cc3)c2)C1 [Compound 26]
metabolites detected in plasma (Cmax at 30 mpk) [1]: No metabolites detected
inhibition in the cell assay (maximum reached) (human NHE3): < 100%
Increase in stool water (Sprague Dawley rats): Yes
Stool water dose-response (Sprague Dawley rats): Yes

SMILES: CN1Cc2c(Cl)cc(Cl)cc2[C@H](c2cccc(S(=O)(=O)NCCOCCOCCNC(=O)NCCCCNC(=O)NCCOCCOCCNS(=O)(=O)c3cccc([C@@H]4CN(C)Cc5c(Cl)cc(Cl)cc54)c3)c2)C1 [Compound 28, tenapanor]
metabolites detected in plasma (Cmax at 30 mpk) [1]: No metabolites detected
serum phosphorus levels [2]: lowered serum phosphorus levels
Increase in stool water (Sprague Dawley rats): Yes
Stool water dose-response (Sprague Dawley rats): Yes
stool consistency (humans; versus the placebo): softened stool consistency in a dose-dependent manner
stool frequency and weight (humans; versus the placebo): increased stool frequency and weight
plasma concentrations (humans; humans, below the quantification limit in >95% of all plasma samples): < 0.5 ng/mL
plasma samples below the quantification limit (0.5 ng/mL) (humans; humans): > 95%
